According to ChEMBL document CHEMBL4699588, “Structure-Activity Relationships of Noncovalent Immunoproteasome β5i-Selective Dipeptides” (J Med Chem, 2020):
Activity calls are given as the source filed them. The calls are words filed in the database; no cut-off is given here.

Experiments:
[1] = molecular target: proteasome subunit beta type-6, β1c, PSMB6 (Homo sapiens) (UniProt P28072); experiment: Inhibition of human 20S constitutive proteasome beta 1 at 33.3 uM relative to control
[2] = molecular target: proteasome subunit beta type-7, β2c, PSMB7 (Homo sapiens) (UniProt Q99436); experiment: Inhibition of human 20S constitutive proteasome beta 2 at 33.3 uM relative to control
[3] = Inhibition of anti-CD3 antibody-stimulated T cell proliferation in human PBMCs; assay type: functional, tissue-based; conditions: PBMC
[4] = organism: Homo sapiens; experiment: Inhibition of alpha-chymotrypsin (unknown origin) at 11.1 to 100 uM; conditions: dose 11.1-100 µM
[5] = molecular target: T1, Proteasome subunit beta type-10 (Homo sapiens) (UniProt P40306); experiment: Inhibition of human 20S immunoproteasome beta 2 at 33.3 uM relative to control
T1 sequence (whole entry): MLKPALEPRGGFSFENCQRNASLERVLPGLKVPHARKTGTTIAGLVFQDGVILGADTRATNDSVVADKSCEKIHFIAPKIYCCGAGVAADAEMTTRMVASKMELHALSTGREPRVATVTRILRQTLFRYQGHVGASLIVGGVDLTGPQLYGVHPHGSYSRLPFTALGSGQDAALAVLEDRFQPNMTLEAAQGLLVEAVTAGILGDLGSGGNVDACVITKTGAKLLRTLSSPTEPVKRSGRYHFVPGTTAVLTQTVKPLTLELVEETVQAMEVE

[6] = molecular target: T2, Proteasome subunit beta type-9 (Homo sapiens) (UniProt P28065); experiment: Inhibition of human 20S immunoproteasome beta 1 at 33.3 uM relative to control
T2 sequence (whole entry): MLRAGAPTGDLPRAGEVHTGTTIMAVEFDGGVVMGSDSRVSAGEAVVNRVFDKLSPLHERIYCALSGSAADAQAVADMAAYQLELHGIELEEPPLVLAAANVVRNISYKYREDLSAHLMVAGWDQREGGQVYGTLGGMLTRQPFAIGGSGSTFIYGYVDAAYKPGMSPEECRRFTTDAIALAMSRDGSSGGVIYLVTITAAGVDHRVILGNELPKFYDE

[7] = molecular target: Procathepsin L (Homo sapiens) (UniProt P07711); experiment: Inhibition of cathepsin L (unknown origin) at 11.1 to 100 uM; conditions: dose 11.1-100 µM
[8] = molecular target: Trypsin (Homo sapiens) (UniProt P07477+P07478+P35030); experiment: Inhibition of trypsin (unknown origin) at 11.1 to 100 uM; conditions: dose 11.1-100 µM
[9] = organism: Homo sapiens; experiment: Selectivity index, ratio of IC50 for inhibition of human constitutive 20S proteasome beta 5 chymotrypsin-like activity to IC50 for inhibition of human 20S immunoproteasome beta 5 chymotrypsin-like activity
[10] = molecular target: T3, Proteasome subunit beta type-8 (Homo sapiens, UniProt P28062); experiment: Inhibition of human 20S immunoproteasome beta 5 chymotrypsin-like activity
T3 sequence (P28062 whole entry): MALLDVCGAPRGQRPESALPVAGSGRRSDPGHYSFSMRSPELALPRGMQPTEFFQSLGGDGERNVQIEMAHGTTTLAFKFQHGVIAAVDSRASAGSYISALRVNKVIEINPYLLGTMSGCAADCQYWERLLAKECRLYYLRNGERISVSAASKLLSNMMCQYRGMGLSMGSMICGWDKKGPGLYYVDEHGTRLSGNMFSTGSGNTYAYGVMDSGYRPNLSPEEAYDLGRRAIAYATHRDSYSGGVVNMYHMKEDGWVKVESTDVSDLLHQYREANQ
Outline: (§1)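 Purified human proteasomes were used in a 96-well format assay: immunoproteasome i-20S from PBMC and constitutive c-20S from red blood cells. The readout was fluorogenic AMC peptide substrate cleavage on a plate reader, and IC50 values were determined from it.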

[11] = molecular target: T4, Proteasome Macropain subunit MB1 (Homo sapiens, UniProt P28074); experiment: Inhibition of human constitutive 20S proteasome beta 5 chymotrypsin-like activity
T4 sequence (P28074 whole entry): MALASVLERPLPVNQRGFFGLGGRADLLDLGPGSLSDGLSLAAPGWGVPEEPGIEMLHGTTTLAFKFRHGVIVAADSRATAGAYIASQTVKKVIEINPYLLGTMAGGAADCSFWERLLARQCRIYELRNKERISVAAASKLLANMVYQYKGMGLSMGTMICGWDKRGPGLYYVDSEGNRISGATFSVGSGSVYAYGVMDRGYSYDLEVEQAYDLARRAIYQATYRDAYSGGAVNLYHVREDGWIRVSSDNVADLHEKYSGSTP
Outline: as §1

[12] = molecular target: T3, Proteasome subunit beta type-8; experiment: Inhibition of human 20S immunoproteasome beta 5 chymotrypsin-like activity in human KARPAS-1106P cells incubated for 2 hrs by proteasome-Glo assay; assay type: cell-based

Procathepsin L (Homo sapiens), sequence (P07711 114-333 limits assumed): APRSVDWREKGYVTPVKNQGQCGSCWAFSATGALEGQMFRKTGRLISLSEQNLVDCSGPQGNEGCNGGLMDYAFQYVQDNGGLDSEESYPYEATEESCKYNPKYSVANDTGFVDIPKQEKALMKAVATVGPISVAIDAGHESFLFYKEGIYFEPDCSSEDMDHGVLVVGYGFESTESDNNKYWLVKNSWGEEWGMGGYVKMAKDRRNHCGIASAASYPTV
proteasome subunit beta type-6, β1c, PSMB6 (Homo sapiens), sequence (P28072 whole entry, looked up): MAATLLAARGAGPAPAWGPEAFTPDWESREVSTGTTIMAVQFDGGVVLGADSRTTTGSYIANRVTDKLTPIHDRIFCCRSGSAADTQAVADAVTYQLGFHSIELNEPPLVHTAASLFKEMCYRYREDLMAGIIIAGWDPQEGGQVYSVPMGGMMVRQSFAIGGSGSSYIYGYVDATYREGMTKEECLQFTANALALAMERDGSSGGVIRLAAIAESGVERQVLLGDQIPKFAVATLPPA
proteasome subunit beta type-7, β2c, PSMB7 (Homo sapiens), sequence (Q99436 whole entry, looked up): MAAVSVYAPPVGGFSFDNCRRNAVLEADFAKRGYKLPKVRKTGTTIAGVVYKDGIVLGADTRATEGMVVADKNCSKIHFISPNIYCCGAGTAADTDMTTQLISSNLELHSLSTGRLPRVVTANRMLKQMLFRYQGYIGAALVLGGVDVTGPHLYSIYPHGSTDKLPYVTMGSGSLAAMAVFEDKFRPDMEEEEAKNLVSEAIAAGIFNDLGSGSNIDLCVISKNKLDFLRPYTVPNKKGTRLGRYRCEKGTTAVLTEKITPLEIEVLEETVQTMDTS

Cc1cc(C(=O)N[C@@H](CCC(=O)NC(C)(C)C)C(=O)N[C@@H](C)C(=O)NCc2ccc(F)c3ccccc23)no1
inhibition [1]: < 50% | inhibition [2]: < 50% | EC50 [3]: 73 nM | inhibition [4]: inactive | inhibition [5]: < 50% | inhibition [6]: < 50% | inhibition [7]: inactive | inhibition [8]: inactive

COC[C@H](NC(=O)[C@H](CC(=O)NC(C)(C)C)NC(=O)CCc1ccccc1)C(=O)NCc1cccc2ccccc12
Ratio IC50 [9]: 71

Cc1ccc(S(=O)(=O)N[C@@H](CCC(=O)NC(C)(C)C)C(=O)N[C@@H](C)C(=O)NCc2ccc(F)c3ccccc23)cc1
inhibition [1]: < 50% | inhibition [2]: < 50% | EC50 [3]: 39 nM | inhibition [4]: inactive | inhibition [5]: < 50% | inhibition [6]: < 50% | inhibition [7]: inactive | inhibition [8]: inactive

C[C@H](NC(=O)[C@H](CC(=O)NOC(C)(C)C)NC(=O)CCc1ccccc1)C(=O)NCc1ccnc2ccccc12
IC50 [10]: 2620 nM | IC50 [11]: 59000 nM | Ratio IC50 [9]: 23

C[C@H](NC(=O)[C@H](CC(=O)NC(C)(C)C)NC(=O)C(=O)c1c[nH]c2ccccc12)C(=O)NCc1cccc2ccccc12
inhibition [1]: < 50% | inhibition [2]: < 50% | EC50 [3]: 21 nM | inhibition [4]: Active | inhibition [5]: < 50% | inhibition [6]: < 50% | inhibition [7]: Active | inhibition [8]: inactive

C[C@H](NC(=O)[C@H](CCC(=O)NC(C)(C)C)NC(=O)CCc1ccccc1)C(=O)NCc1ccc(F)c2ccccc12
inhibition [1]: < 50% | IC50 [12]: 39 nM | IC50 [10]: 1.6 nM | inhibition [2]: < 50% | EC50 [3]: 44 nM | inhibition [4]: inactive | inhibition [5]: < 50% | inhibition [6]: < 50% | inhibition [7]: inactive | inhibition [8]: inactive

COC[C@H](NC(=O)[C@H](CC(=O)N(C)C)NC(=O)CCc1ccccc1)C(=O)NCc1cccc2ccccc12
IC50 [11]: > 100000 nM | Ratio IC50 [9]: > 9

COC[C@H](NC(=O)[C@H](CC(=O)NOC(C)(C)C)NC(=O)CCc1ccccc1)C(=O)NCc1cccc(OC)c1OC
IC50 [10]: 479 nM | IC50 [11]: 980 nM | Ratio IC50 [9]: 2

COC[C@H](NC(=O)[C@H](CC(=O)NC(C)(C)C)NC(=O)c1cc(C)on1)C(=O)NCc1cccc2ccccc12
Ratio IC50 [9]: 274

COC[C@H](NC(=O)[C@H](CC(=O)N1CCC1)NC(=O)CCc1ccccc1)C(=O)NCc1cccc2ccccc12
IC50 [11]: > 100000 nM | Ratio IC50 [9]: > 7

COC[C@H](NC(=O)[C@H](CC(=O)N1CCCC1)NC(=O)CCc1ccccc1)C(=O)NCc1cccc2ccccc12
Ratio IC50 [9]: 28

C[C@H](NC(=O)[C@H](CC(=O)NOC(C)(C)C)NC(=O)CCc1ccccc1)C(=O)NCc1cccc2[nH]ccc12
IC50 [10]: 28.4 nM | IC50 [11]: 170 nM | Ratio IC50 [9]: 6

NC(=O)C[C@H](NC(=O)CCc1ccccc1)C(=O)N[C@@H](Cc1ccc(F)cc1)C(=O)NCc1cccc2ccccc12
IC50 [11]: > 100000 nM | Ratio IC50 [9]: > 2.8

COC[C@H](NC(=O)CCc1ccccc1)C(=O)N[C@@H](C)C(=O)NCc1cccc2ccccc12
IC50 [10]: 21700 nM | IC50 [11]: > 100000 nM | Ratio IC50 [9]: > 5

COC[C@H](NC(=O)[C@H](CC(=O)NOC(C)(C)C)NC(=O)CCc1ccccc1)C(=O)NCc1cccc(OC)c1
IC50 [10]: 14.4 nM | IC50 [11]: 101 nM | Ratio IC50 [9]: 7

COC[C@H](NC(=O)[C@H](CC(=O)NOC(C)(C)C)NC(=O)CCc1ccccc1)C(=O)NCc1cccc2c1NCCC2
IC50 [10]: 501 nM | IC50 [11]: 27200 nM | Ratio IC50 [9]: 54

C[C@H](NC(=O)[C@H](CC(=O)NOC(C)(C)C)NC(=O)CCc1ccccc1)C(=O)NCc1cccc2ncccc12
IC50 [10]: 1160 nM | IC50 [11]: 12700 nM | Ratio IC50 [9]: 11

COC[C@H](NC(=O)[C@H](CC(=O)N1CCCCC1)NC(=O)CCc1ccccc1)C(=O)NCc1cccc2ccccc12
Ratio IC50 [9]: 58

COC[C@H](NC(=O)[C@H](CC(=O)NOC(C)(C)C)NC(=O)CCc1ccccc1)C(=O)NCc1cccc2cccnc12
IC50 [10]: 83.7 nM | IC50 [11]: 1040 nM | Ratio IC50 [9]: 12

COC[C@H](NC(=O)[C@H](CC(=O)NC(C)(C)C)NS(=O)(=O)c1ccc(C)cc1)C(=O)NCc1ccc(F)c2ccccc12
inhibition [1]: < 50% | inhibition [2]: < 50% | EC50 [3]: 73 nM | inhibition [4]: inactive | inhibition [5]: < 50% | inhibition [6]: < 50% | inhibition [7]: inactive | inhibition [8]: inactive

COC[C@H](NC(=O)[C@H](CCC(=O)NC(C)(C)C)NS(=O)(=O)c1ccc(C)cc1)C(=O)NCc1ccc(F)c2ccccc12
inhibition [1]: < 50% | inhibition [2]: < 50% | EC50 [3]: 18 nM | inhibition [4]: inactive | inhibition [5]: < 50% | inhibition [6]: < 50% | inhibition [7]: inactive | inhibition [8]: inactive

CCN(CC)C(=O)C[C@H](NC(=O)CCc1ccccc1)C(=O)N[C@@H](COC)C(=O)NCc1cccc2ccccc12
Ratio IC50 [9]: 8
